Assay results reported in ChEMBL document CHEMBL1949566 (Bioorg Med Chem Lett, 2012).
Calls of active or inactive are those of the source. The calls are words filed in the database; no cut-off is given here.

Tested on: not listed separately
Assay: AUC in Sprague-Dawley rat at 3 mg/kg, po
Assay type: ADME, organism-based
Set-up: dose 3 mg/kg, route oral
Conditions: plasma
Outline: (§1)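 Male Sprague–Dawley rats (n = 7) given a single oral dose of 3 mg/kg. AUC, Cmax, Tmax, t1/2, Cl/F and Vss/F were derived from plasma profiles and reported as mean ± S.D.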

Compound | AUC [ng·h/mL]
CCCCc1nc(C)c(CC(=S)N(C)C)c(=O)n1Cc1ccc(-c2ccccc2-c2nnn[n-]2)cc1.O.O.O.[K+] | 678

Tested on: not listed separately
Assay: Apparent oral clearance in Sprague-Dawley rat at 3 mg/kg
Assay type: ADME, organism-based
Set-up: dose 3 mg/kg, route oral
Conditions: in vivo
Outline: as §1

Compound | CL/F [mL/min/kg]
CCCCc1nc(C)c(CC(=S)N(C)C)c(=O)n1Cc1ccc(-c2ccccc2-c2nnn[n-]2)cc1.O.O.O.[K+] | 84

Tested on: Rattus norvegicus
Assay: Antihypertensive activity in conscious spontaneously hypertensive rat assessed as decrease in mean arterial blood pressure at 10 mg/kg, po up to 5 hrs
Assay type: functional, organism-based
Set-up: dose 10 mg/kg
Conditions: Artery
Outline: (§2)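 SHRs were acclimatized 10 weeks, then habituated for 7 days to 37 °C chamber prewarming for 10 min, restraint and a tail cuff with pulse sensor. After stabilization, 10 mg/kg was given orally.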

Compound | Activity
CCCCc1nc(C)c(CC(=S)N(C)C)c(=O)n1Cc1ccc(-c2ccccc2-c2nnn[nH]2)cc1 | Active

Molecular target: T1, Type-1 angiotensin II receptor (Oryctolagus cuniculus) (UniProt P34976)
T1 sequence (whole entry): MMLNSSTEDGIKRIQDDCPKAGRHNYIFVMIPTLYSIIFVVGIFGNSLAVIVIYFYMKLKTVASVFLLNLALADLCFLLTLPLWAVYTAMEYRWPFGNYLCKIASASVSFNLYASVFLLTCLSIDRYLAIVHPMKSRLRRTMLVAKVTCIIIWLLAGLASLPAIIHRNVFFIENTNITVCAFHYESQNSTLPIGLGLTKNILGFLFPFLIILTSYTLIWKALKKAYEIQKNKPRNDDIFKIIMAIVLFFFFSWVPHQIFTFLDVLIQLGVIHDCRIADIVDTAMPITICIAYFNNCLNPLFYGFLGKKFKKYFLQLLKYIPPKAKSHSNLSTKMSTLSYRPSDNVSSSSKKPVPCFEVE
Assay: Ratio of losartan IC50 to compound IC50 for antagonist activity at angiotensin 2 receptor type 1 in New Zealand White rabbit descending thoracic aorta rings
Assay type: functional, tissue-based
Conditions: not given

Compound | Ratio IC50
CCCCc1nc(C)c(CC(=S)N(C)C)c(=O)n1Cc1ccc(-c2ccccc2-c2nnn[nH]2)cc1 | 145

Tested on: Rattus norvegicus
Assay: Antihypertensive activity in conscious spontaneously hypertensive rat assessed as decrease in mean arterial blood pressure at 10 mg/kg, po up to 24 hrs
Assay type: functional, organism-based
Set-up: dose 10 mg/kg
Conditions: Artery
Outline: as §2

Compound | Activity
CCCCc1nc(C)c(CC(=S)N(C)C)c(=O)n1Cc1ccc(-c2ccccc2-c2nnn[nH]2)cc1 | Active

Organism: Rattus norvegicus
Assay: Displacement of [125I]angiotensin 2 from angiotensin 2 receptor type 1 in Sprague-Dawley rat adrenal cortex membranes at 10 uM after 60 mins by gamma counting
Assay type: cell membranes
Conditions: Membrane

Compound | inhibition [%]
CCCCc1nc(C)c(CC(=O)N2CCCC2)c(=O)n1Cc1ccc(-c2ccccc2-c2nnn[nH]2)cc1 | 76.7
CCCCc1nc(C)c(CCC(=O)O)c(=O)n1Cc1ccc(-c2ccccc2-c2nnn[nH]2)cc1 | 27.9
CCCCc1nc(C)c(CC(=O)N2CCCCC2)c(=O)n1Cc1ccc(-c2ccccc2-c2nnn[nH]2)cc1 | 71.7
CCCCc1nc(C)c(CC(=O)O)c(=O)n1Cc1ccc(-c2ccccc2-c2nnn[nH]2)cc1 | 3.65
CCCCc1nc(C)c(CC(=O)N(C)C)c(=O)n1Cc1ccc(-c2ccccc2-c2nnn[nH]2)cc1 | 71.7

Molecular target: T1, Type-1 angiotensin II receptor (Oryctolagus cuniculus)
Assay: Antagonist activity at angiotensin 2 receptor type 1 in New Zealand White rabbit descending thoracic aorta rings assessed as inhibition of KCl-induced contraction preincubated for 30 mins prior KCl challenge
Assay type: functional, tissue-based
Conditions: not given

Compound | inhibition
CCCCc1nc(C)c(CC(=S)N(C)C)c(=O)n1Cc1ccc(-c2ccccc2-c2nnn[nH]2)cc1 | inactive

Tested on: not listed separately
Assay: Oral steady-state volume of distribution in Sprague-Dawley rat at 3 mg/kg
Assay type: ADME, organism-based
Set-up: dose 3 mg/kg
Conditions: in vivo, read-out: Vss/F
Outline: as §1

Compound | Vd/F [L/kg]
CCCCc1nc(C)c(CC(=S)N(C)C)c(=O)n1Cc1ccc(-c2ccccc2-c2nnn[n-]2)cc1.O.O.O.[K+] | 37.3

Tested on: Rattus norvegicus
Assay: Antihypertensive activity in conscious spontaneously hypertensive rat assessed as decrease in mean arterial blood pressure at 10 mg/kg, po at 5 hrs post dose
Assay type: functional, Artery
Set-up: scale not given: the % may be the effect or the level left
Conditions: not given
Outline: as §2

Compound | Activity [%]
CCCCc1nc(C)c(CC(=S)N(C)C)c(=O)n1Cc1ccc(-c2ccccc2-c2nnn[n-]2)cc1.O.O.O.[K+] | 75

Organism: Rattus norvegicus
Assay: Ratio of losartan IC50 to compound IC50 for displacement of [125I]angiotensin 2 from angiotensin 2 receptor type 1 in Sprague-Dawley rat adrenal cortex membranes
Assay type: cell membranes
Conditions: Membrane

Compound | Ratio IC50
CCCCc1nc(C)c(CC(=S)N(C)C)c(=O)n1Cc1ccc(-c2ccccc2-c2nnn[nH]2)cc1 | 615

Tested on: Rattus norvegicus
Assay: Effect on basal heart rate in furosemide treated rat high-renin model at 10 mg/kg, po up to 8 hrs
Assay type: ADME, organism-based
Set-up: dose 10 mg/kg, route oral
Conditions: in vivo
Outline: (§3)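 Furosemide 10 mg/kg sc was given 20 and 2 h before the experiment, with food and water withdrawn for 24 h. Mean arterial pressure and heart rate were recorded by polygraph. After about 60 min of stabilization, 10 mg/kg was given orally. Readings were taken at 20, 40 and 60 min, then every 30 min to 8 h.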

Compound | Activity
CCCCc1nc(C)c(CC(=S)N(C)C)c(=O)n1Cc1ccc(-c2ccccc2-c2nnn[n-]2)cc1.O.O.O.[K+] | Non-toxic

Tested on: not listed separately
Assay: Tmax in Sprague-Dawley rat at 3 mg/kg, po
Assay type: ADME, organism-based
Set-up: dose 3 mg/kg, route oral
Conditions: in vivo
Outline: as §1

Compound | Tmax [min]
CCCCc1nc(C)c(CC(=S)N(C)C)c(=O)n1Cc1ccc(-c2ccccc2-c2nnn[n-]2)cc1.O.O.O.[K+] | 6

Molecular target: T2, Type-1 angiotensin II receptor (Oryctolagus cuniculus, UniProt P34976)
T2 sequence (P34976 whole entry): T1 sequence (whole entry)
Assay: Antagonist activity at angiotensin 2 receptor type 1 in New Zealand White rabbit descending thoracic aorta rings assessed as inhibition of angiotensin 2-induced contraction preincubated for 30 mins prior angiotensin 2 challenge
Assay type: functional, tissue-based
Conditions: not given
Outline: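 Aortic rings held at 2 g resting tension and equilibrated 60 min with repeated washing in Krebs bicarbonate solution. Responsiveness was checked with AngII, then a control cumulative AngII concentration–contractile response curve was run. After washout, test substance was incubated 30 min and a second AngII curve obtained.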

Compound | IC50 [nM]
CCCCc1nc(C)c(CC(=O)N2CCCC2)c(=O)n1Cc1ccc(-c2ccccc2-c2nnn[nH]2)cc1 | 1.58

Molecular target: not listed separately
Assay: Displacement of [125I]angiotensin 2 from angiotensin 2 receptor type 1 in Sprague-Dawley rat adrenal cortex membranes after 60 mins by gamma counting
Assay type: cell membranes, Membrane
Conditions: not given
Outline: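 Adrenal cortex membranes came from male Sprague–Dawley rats (200–250 g); the pellet was taken by differential centrifugation up to 100,000 g. Membranes (60–70 µg protein/assay) were suspended in 50 mM Tris–HCl, 10 mM MgCl2, 0.25% BSA, pH 7.4, with [125I]AngII (0.05 nM) and test compound (3×10^-12 to 10^-6 M, DMSO). Incubation ran 60 min at 25 °C and ended by GF/B filtration. IC50 is 50% inhibition of binding.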

Compound | IC50 [nM]
CCCCc1nc(C)c(CC(=O)N2CCCC2)c(=O)n1Cc1ccc(-c2ccccc2-c2nnn[nH]2)cc1 | 59.2
CCCCc1nc(C)c(CCC(=O)O)c(=O)n1Cc1ccc(-c2ccccc2-c2nnn[nH]2)cc1 | 306
CCCCc1nc(C)c(CC(=O)N2CCCCC2)c(=O)n1Cc1ccc(-c2ccccc2-c2nnn[nH]2)cc1 | 63.3
CCCCc1nc(C)c(CC(=O)O)c(=O)n1Cc1ccc(-c2ccccc2-c2nnn[nH]2)cc1 | 431

Tested on: Rattus norvegicus
Assay: Antihypertensive activity in furosemide treated rat high-renin model assessed as decrease in mean arterial pressure at 10 mg/kg, po up to 8 hrs
Assay type: functional, organism-based
Set-up: dose 10 mg/kg
Conditions: Artery
Outline: as §3

Compound | Activity
CCCCc1nc(C)c(CC(=S)N(C)C)c(=O)n1Cc1ccc(-c2ccccc2-c2nnn[nH]2)cc1 | Active

Tested on: not listed separately
Assay: Cmax in Sprague-Dawley rat at 3 mg/kg, po
Assay type: ADME, organism-based
Set-up: dose 3 mg/kg, route oral
Conditions: in vivo
Outline: as §1

Compound | Cmax [ng/mL]
CCCCc1nc(C)c(CC(=S)N(C)C)c(=O)n1Cc1ccc(-c2ccccc2-c2nnn[n-]2)cc1.O.O.O.[K+] | 242

Molecular target: T1, Type-1 angiotensin II receptor (Oryctolagus cuniculus)
Assay: Antagonist activity at angiotensin 2 receptor type 1 in New Zealand White rabbit descending thoracic aorta rings assessed as inhibition of noradrenaline-induced contraction preincubated for 30 mins prior noradrenaline challenge
Assay type: functional, tissue-based
Conditions: not given

Compound | inhibition
CCCCc1nc(C)c(CC(=S)N(C)C)c(=O)n1Cc1ccc(-c2ccccc2-c2nnn[nH]2)cc1 | inactive

Tested on: Rattus norvegicus
Assay: Drug excretion in Sprague-Dawley rat at 3 mg/kg, po
Assay type: ADME, organism-based
Set-up: dose 3 mg/kg, route oral
Conditions: in vivo

Compound | Ae
CCCCc1nc(C)c(CC(=S)N(C)C)c(=O)n1Cc1ccc(-c2ccccc2-c2nnn[n-]2)cc1.O.O.O.[K+] | Active

Tested on: not listed separately
Assay: Toxicity in po dosed rat assessed maximum tolerated dose
Assay type: organism-based
Conditions: in vivo
Outline: (§4)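 Maximum tolerated dose from a single oral administration.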

Compound | MTD [mg/kg]
CCCCc1nc(C)c(CC(=S)N(C)C)c(=O)n1Cc1ccc(-c2ccccc2-c2nnn[n-]2)cc1.O.O.O.[K+] | > 2000

Tested on: not listed separately
Assay: Toxicity in po dosed mouse assessed maximum tolerated dose
Assay type: organism-based
Conditions: in vivo
Outline: as §4

Compound | MTD [mg/kg]
CCCCc1nc(C)c(CC(=S)N(C)C)c(=O)n1Cc1ccc(-c2ccccc2-c2nnn[n-]2)cc1.O.O.O.[K+] | > 2000

Tested on: Rattus norvegicus
Assay: Antihypertensive activity in iv dosed pithed rat model assessed as inhibition of angiotensin 2-induced pressor response by gould pressure transducer-coupled grass polygraphy
Assay type: functional
Conditions: not given
Outline: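 Pithed rats had blood pressure recorded by an arterial catheter to a pressure transducer/polygraph. After about 60 min of stabilization, AngII (100 ng/kg iv) was given three times at 15 min intervals to set a basal pressor response. Compound was then given iv, followed by AngII 100 ng/kg iv. ED50 for 50% inhibition of maximal pressor response came from the dose–pressure curve.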

Compound | ED50 [mg/kg]
CCCCc1nc(C)c(CC(=O)N2CCCC2)c(=O)n1Cc1ccc(-c2ccccc2-c2nnn[nH]2)cc1 | 0.056
CCCCc1nc(C)c(CCC(=O)O)c(=O)n1Cc1ccc(-c2ccccc2-c2nnn[nH]2)cc1 | 0.094
CCCCc1nc(C)c(CC(=O)N2CCCCC2)c(=O)n1Cc1ccc(-c2ccccc2-c2nnn[nH]2)cc1 | 0.063
CCCCc1nc(C)c(CC(=O)O)c(=O)n1Cc1ccc(-c2ccccc2-c2nnn[nH]2)cc1 | 0.13
CCCCc1nc(C)c(CC(=O)N(C)C)c(=O)n1Cc1ccc(-c2ccccc2-c2nnn[nH]2)cc1 | 0.018

Tested on: Rattus norvegicus
Assay: Ratio of losartan ED50 to compound ED50 for antihypertensive activity in iv dosed pithed rat model assessed as inhibition of angiotensin 2-induced pressor response
Assay type: functional
Conditions: not given

Compound | Ratio ED50
CCCCc1nc(C)c(CC(=O)N(C)C)c(=O)n1Cc1ccc(-c2ccccc2-c2nnn[nH]2)cc1 | 19

Tested on: not listed separately
Assay: Half life in Sprague-Dawley rat at 3 mg/kg, po
Assay type: ADME, organism-based
Set-up: dose 3 mg/kg, route oral
Conditions: in vivo
Outline: as §1

Compound | half-life [h]
CCCCc1nc(C)c(CC(=S)N(C)C)c(=O)n1Cc1ccc(-c2ccccc2-c2nnn[n-]2)cc1.O.O.O.[K+] | 5.3
